The source of these data is ChEMBL document CHEMBL1145760, “Design, synthesis and biological evaluation of benzimidazole/benzothiazole and benzoxazole derivatives as cyclooxygenase inhibitors” (Bioorg Med Chem Lett, 2003).

SMILES strings stand for the structures.

For orientation: IC50 means the concentration needed to halve the response being measured.

The first experiment has as its target T1, Prostaglandin G/H synthase 2 (Homo sapiens, UniProt P35354).
T1 sequence (P35354 whole entry): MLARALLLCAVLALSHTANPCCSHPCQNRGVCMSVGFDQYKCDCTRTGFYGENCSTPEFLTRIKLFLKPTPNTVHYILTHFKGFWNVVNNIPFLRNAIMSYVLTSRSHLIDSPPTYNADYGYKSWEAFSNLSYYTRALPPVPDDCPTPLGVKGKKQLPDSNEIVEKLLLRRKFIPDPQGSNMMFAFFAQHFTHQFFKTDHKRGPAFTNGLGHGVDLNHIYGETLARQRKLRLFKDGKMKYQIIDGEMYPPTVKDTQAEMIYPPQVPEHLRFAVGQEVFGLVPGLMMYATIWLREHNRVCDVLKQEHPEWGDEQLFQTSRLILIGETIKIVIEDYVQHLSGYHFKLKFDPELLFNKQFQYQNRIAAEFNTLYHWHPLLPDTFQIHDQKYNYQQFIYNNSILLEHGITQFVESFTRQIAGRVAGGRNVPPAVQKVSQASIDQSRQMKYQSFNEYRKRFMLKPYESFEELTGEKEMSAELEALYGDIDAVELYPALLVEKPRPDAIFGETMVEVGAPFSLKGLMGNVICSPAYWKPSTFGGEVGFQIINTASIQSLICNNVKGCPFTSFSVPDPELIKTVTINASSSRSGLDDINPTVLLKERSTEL
The experiment is described as follows: Inhibitory activity against Prostaglandin G/H synthase 2 in human whole blood assay as LPS induced PGE-2 generation. Format: tissue-based.
With `CCCCCCCCCCCCCCCc1cccc(OCC)c1CSc1nc2ccc(OC(F)F)cc2[nH]1`, the half-inhibitory concentration (IC50) was more than 10 µM. `CCCCCCCCCCCCCCCc1cccc(OC)c1CSc1nc2ccc([N+](=O)[O-])cc2[nH]1` returned an IC50 of 2.27 µM. In turn, `CCCCCCCCCCCCCCCc1cccc(OCC)c1CSc1nc2ccccc2o1` yielded a half-inhibitory concentration (IC50) of more than 10 µM. In turn, `CCCCCCCCCCCCCCCc1cccc(OC)c1CSc1nc2cc(OC)ccc2[nH]1` yielded an IC50 of more than 10 µM. `CCCCCCCCCCCCCCCc1cccc(OCC)c1CSc1nc2ccc(C)cc2[nH]1`: the IC50 is more than 10 µM. In turn, `CCCCCCCCCCCCCCCc1cccc(OCC)c1CSc1nc2ccccc2s1` registered an IC50 of more than 10 µM. Still for that read-out and setting: for `CCCCCCCCCCCCCCCc1cccc(OCC)c1CSc1nc2ccc(OC)cc2[nH]1` the value was 6.25 µM; for `CCCCCCCCCCCCCCCc1cccc(OC)c1CSc1nc2ccccc2o1`, 2.77 µM; for `CCCCCCCCCCCCCCCc1cccc(OCC)c1CSc1nc2ccccc2[nH]1`, 1.47 µM.

With `CCCCCCCCCCCCCCCc1cccc(OC)c1CSc1nc2cc(C)ccc2[nH]1`, the IC50 was 2.63 µM. Turning to `CCCCCCCCCCCCCCCc1cccc(OC)c1CSc1nc2ccccc2[nH]1`, the IC50 is more than 10 µM.

For the compound `CCCCCCCCCCCCCCCc1cccc(OCC)c1CSc1nc2ccc([N+](=O)[O-])cc2[nH]1`, the IC50 is 3.84 µM. The same measure, in the same setting: the result for `CCCCCCCCCCCCCCCc1cccc(OC)c1CSc1nc2cc(OC(F)F)ccc2[nH]1` reads more than 10 µM.

Turning to `CCCCCCCCCCCCCCCc1cccc(OC)c1CSc1nc2ccccc2s1`, 1.06 µM corresponded to half-maximal inhibition (IC50). In turn, `CCCCCCCCCCCCCCCc1cccc(O)c1CSc1nc2cc(OC)ccc2[nH]1` registered a 50% inhibitory concentration (IC50) of 1 µM.

The target of the next experiment is T2, Prostaglandin G/H synthase 1 (Homo sapiens, UniProt P23219). As to the kind of experiment: Inhibitory activity against Prostaglandin G/H synthase 1 in human whole blood assay as TXB2 generation. It is filed as tissue-based. The gist of the method: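 COX-1 activity measured in human whole blood by TXB2 generation. IC50 values were estimated by nonlinear regression of dose–response curves and are the average of three determinations.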
T2 sequence (P23219 whole entry): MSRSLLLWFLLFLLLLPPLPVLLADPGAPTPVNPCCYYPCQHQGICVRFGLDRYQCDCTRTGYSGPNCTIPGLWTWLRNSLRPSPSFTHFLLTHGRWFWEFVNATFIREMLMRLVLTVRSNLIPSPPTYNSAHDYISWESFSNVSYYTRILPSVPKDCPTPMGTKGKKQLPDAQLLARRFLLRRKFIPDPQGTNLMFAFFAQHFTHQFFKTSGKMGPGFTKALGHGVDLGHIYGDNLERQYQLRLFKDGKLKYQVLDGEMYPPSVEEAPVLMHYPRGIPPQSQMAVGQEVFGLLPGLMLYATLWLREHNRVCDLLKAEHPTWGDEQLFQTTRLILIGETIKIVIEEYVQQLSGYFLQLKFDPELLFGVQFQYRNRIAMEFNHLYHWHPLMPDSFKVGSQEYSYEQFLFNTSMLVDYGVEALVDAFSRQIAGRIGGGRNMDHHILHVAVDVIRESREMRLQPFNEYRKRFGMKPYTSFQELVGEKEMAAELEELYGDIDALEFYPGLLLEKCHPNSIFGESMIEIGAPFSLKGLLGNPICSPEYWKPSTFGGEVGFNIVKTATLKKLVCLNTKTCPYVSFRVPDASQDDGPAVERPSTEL
Compound `CCCCCCCCCCCCCCCc1cccc(OC)c1CSc1nc2ccc([N+](=O)[O-])cc2[nH]1` returned a concentration for half-maximal inhibition (IC50) of more than 500 µM. `CCCCCCCCCCCCCCCc1cccc(OCC)c1CSc1nc2ccc(OC)cc2[nH]1` showed an IC50 of more than 500 µM. `CCCCCCCCCCCCCCCc1cccc(OC)c1CSc1nc2ccccc2o1` yielded a concentration for half-maximal inhibition (IC50) of more than 500 µM. `CCCCCCCCCCCCCCCc1cccc(OCC)c1CSc1nc2ccccc2[nH]1` returned a concentration for half-maximal inhibition (IC50) of more than 500 µM. The same measure, in the same setting: the result for `CCCCCCCCCCCCCCCc1cccc(OC)c1CSc1nc2cc(C)ccc2[nH]1` reads more than 500 µM. For the compound `CCCCCCCCCCCCCCCc1cccc(OCC)c1CSc1nc2ccc([N+](=O)[O-])cc2[nH]1`, the 50% inhibitory concentration (IC50) is more than 500 µM. `CCCCCCCCCCCCCCCc1cccc(OC)c1CSc1nc2ccccc2s1`: the IC50 was more than 500 µM. On the same count and under the same terms, the result for `CCCCCCCCCCCCCCCc1cccc(O)c1CSc1nc2cc(OC)ccc2[nH]1` reads 384 µM.

A further experiment concerns the target T2, Prostaglandin G/H synthase 1. The experiment is described as follows: Ratio for inhibition of COX-1 to that of COX-2.
Regarding `CCCCCCCCCCCCCCCc1cccc(OC)c1CSc1nc2ccccc2o1`, the Ratio was more than 220. With `CCCCCCCCCCCCCCCc1cccc(OCC)c1CSc1nc2cc([N+](=O)[O-])ccc2[nH]1`, the Ratio was more than 130.

Regarding `CCCCCCCCCCCCCCCc1cccc(OCC)c1CSc1nc2ccccc2[nH]1`, the Ratio was more than 340. The same measure, in the same setting: for `CCCCCCCCCCCCCCCc1cccc(OC)c1CSc1nc2cc(C)ccc2[nH]1` the value was more than 190; for `CCCCCCCCCCCCCCCc1cccc(OC)c1CSc1nc2cc([N+](=O)[O-])ccc2[nH]1`, more than 220. Take `CCCCCCCCCCCCCCCc1cccc(OCC)c1CSc1nc2cc(OC)ccc2[nH]1`: the Ratio is more than 80. Regarding `CCCCCCCCCCCCCCCc1cccc(OC)c1CSc1nc2ccccc2s1`, the Ratio was more than 470.

As to `CCCCCCCCCCCCCCCc1cccc(O)c1CSc1nc2cc(OC)ccc2[nH]1`, the Ratio came to 384.
